Only a selection was taken, and hits are over-represented in it overall.
Insulin prom act – activators of insulin promoter-driven GFP, primary screen, imaging, TRM-6 cells (human fetal islet line), eGFP reporter, cell count; plate-scaled: unstimulated 0, stimulated control 100; activation, % at 2 µM; 130,000 compounds, 0.81% hits; AID 1296, 2008;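 active = activation at 2 µM above a set limit, confirmed on inspection of the cell images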;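 also: share of cells whose green reporter signal exceeds an intensity cutoff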
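Assay system: TRM-6 insulin promoter–eGFP reporter cells / Input: 1,000 cells per well / Medium: Low-glucose (5.5 mM) medium with tamoxifen / Also added: tamoxifen inducer, 0.75 µM, in seeding medium / Timing: overnight tamoxifen, then two-day compound incubation at 37 °C / Signal: automated fluorescence imaging of paraformaldehyde-fixed, Hoechst-counterstained cells, green channel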
The depositor's hits bear a star; [ ] = dose if it differs, or a comment.

SMILES | Insulin prom act
Cc1ccc(C2C3CSCC=C3C(C#N)=C(N)C2(C#N)C#N)cc1 (stereo unspecified) | -4
O=C(Oc1ccccc1)c1c(Cl)cccc1P(=O)(O)O | -9
Cc1c(OCc2nn[nH]n2)ccc2c3c(c(=O)oc12)CCCC3 | 108
Cn1cccc1C(=O)OCC(=O)c1cc2ccccc2o1 | 185*
Cc1ccc(-c2cccc(NC(=O)C3C(C(=O)O)[C@@H]4C=C[C@H]3C4)c2)o1 (stereo partly specified) | 154*
COc1ccc(-c2c(=O)n(OCc3ccccn3)c3ccccc3[n+]2[O-])cc1OC | -10
COc1cccc(C(=O)NC(=S)Nc2ccc(N(C)C)cc2)c1 | -9
COC(=O)c1cc(COC(=O)c2nc3nccc(C)n3n2)oc1C | 0
c1cc2c(cc1CN1CCOCC1)OCO2 | 3
COc1ccc(C(C)C)cc1S(=O)(=O)n1ccnc1C | 7
Cc1cc(C(=O)C(=O)O)c(C)n1-c1ccc(Cl)cc1 | -6
N#C/C(=C\C1=C(N2CCOCC2)C(=C\c2ccc(Cl)cc2)/CC1)C(=O)Nc1ccccc1F | 614*[fluoresces]
CCOC(=O)C1CCN(C(=O)N(CC)CC)CC1 | 254*
O=C(Nc1cccc(Cl)c1)/C(=C\c1cccnc1)NC(=O)c1ccco1 | -67
OC1CCCN(CC(O)c2ccccc2)C1 (stereo unspecified) | 0
CN(C)c1ccc(S(=O)(=O)NCC(=O)OCC(=O)Nc2cc(Cl)cc(Cl)c2)cc1[N+](=O)[O-] | -9
CCOc1ccc(C(=O)NC(=S)Nc2ccccc2N2CCC(C)CC2)cc1[N+](=O)[O-] | -7
COC(=O)C1CC(c2ccc(Cl)cc2)=NO1 (stereo unspecified) | 0
CCN(CC)CCn1cnc2c([nH]c3cccc(OC)c32)c1=O | -10
COc1ccc(NS(=O)(=O)c2cc(NC(=O)c3cccc(OCc4c(C)noc4C)c3)ccc2OC)cc1 | 0
Cc1cc(OCC(=O)N(C(C)C)C(C)C)cc(C)c1Br | 124
Cc1cc(N2CCC(C)CC2)nc(NCc2ccccc2)n1 | 107
Cc1ccc(N2C(=O)C3C(c4ccccc4)N4CCCN4C3(C)C2=O)cc1 (stereo unspecified) | 0
COc1cc2ccccc2c2c1CCCC2=O | -6
COc1cc(NC(=O)CSCC(=O)Nc2cccc(C(F)(F)F)c2)c(Cl)cc1Cl | -9
SMILES | Insulin prom act
COc1ccccc1C(=O)Nc1sc2c(c1C(=O)NCc1ccco1)CCCC2 | 6
O=C(c1ccccc1)c1cnc(Nc2ccccc2Cl)s1 | -10
Cc1c(=O)n(OCc2ccccc2)c2ccccc2[n+]1[O-] | 356
NS(=O)(=O)c1ccc(CCNC(=O)COC(=O)/C=C/c2ccccc2Cl)cc1 | 9
CC(O)C(C(=O)OCc1ccc([N+](=O)[O-])cc1)N1C(=O)c2ccccc2C1=O (stereo unspecified) | -62
Cc1ccc(-n2nnnc2SCC(=O)N2CCCCC2)cc1 | 3
CNC(=O)C1=C(C)NC(=S)NC1c1cc2c(cc1OC)CCCC2 (stereo unspecified) | -9
Cc1cc(=O)[nH]c2c(N=Nc3ccc(O)cc3)c(N)nn12 | 383*
CCn1c(SCC(=O)N2CCN(c3ccccc3)CC2)nnc1-c1ccncc1 | 6
C=CCN=C1NN=C(c2ccc3c(c2)OCCO3)CS1 | 10
CCN1/C(=C/c2ccc3cc(C)cc(C)c3[n+]2CC)Sc2cc(C)ccc21 | 413*
CC(C)CNc1cc(Cl)c(S(=O)(=O)NCC(C)C)cc1C(=O)O | 0
COc1ccc(C2CC(=O)N(CCCN(C)CCc3ccc(OC)c(OC)c3)C2)cc1 (stereo unspecified) | -7
Clc1ccc(Cc2ccc(SCc3ccccc3)nn2)c(Cl)c1 | -3
Cc1cc(C)cc(NC(=O)OCCN2CCN(Cc3ccccc3)CCC2=O)c1 | 5
CCCC(=O)Nc1ccc(Cc2ccc(NC(=O)CCC)c(C(=O)O)c2)cc1C(=O)O | -8
CC(C)(C)NC(=O)C(=O)NCCC1=CCCCC1 | -7
O=C(Nc1ccc(-n2cccc2)cc1)C1CC1 | 0
COC(=O)c1cc(COc2ccc3c(c2)oc(=O)c2ccccc23)c(C)o1 | 6
CCN(CC)c1ccc(/C=C/C(=O)C2C(=O)C=C(C)OC2=O)cc1 (stereo unspecified) | 809*[fluoresces]
N#CC1=C(N)OC2=C(C(=O)CCC2)C1c1ccc(OC(=O)N2CCOCC2)cc1 (stereo unspecified) | 0
O=C(Cc1ccccc1)NN1C(=O)C2C3C=CC(C3)[C@@H]2C1=O (stereo partly specified) | 8
Cn1nc(-c2ccccc2)c2nc3ccccc3nc21 | 150*
COc1cccc(-c2nnc(SCC(N)=O)n2-c2ccc(Cl)cc2)c1 | 0
Cc1ccc(NC(=O)CCn2nc([N+](=O)[O-])cc2C)nc1 | 0
Cc1ccc(C=C2C(=O)c3ccccc3C2=O)s1 | 322*
COc1cc(NC(=O)c2ccc3c(c2)OCCO3)ccc1NC(=O)c1cccs1 | 107
CC(C)Cn1c(SCC(=O)N2CCCCC2)nc2ccccc2c1=O | 269

Screening data from PubChem.
